Compounds with a hit are over-represented: about 2.4% of the library has one in this group of screens.
LMPTP inh: blocks human LMPTP phosphatase | P24666 | recombinant LMPTP-A, OMFP fluorogenic substrate, fluorescence intensity | inhibition, % at 20 µM | 360,000 compounds, 0.22% hits | AID 651560;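 active = compounds that cut the enzyme signal by at least half of the control window in the single-dose screen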;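 also: plate controls were DMSO wells with enzyme plus substrate for no effect and substrate without enzyme for full effect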
Target sequence (P24666 whole entry, looked up): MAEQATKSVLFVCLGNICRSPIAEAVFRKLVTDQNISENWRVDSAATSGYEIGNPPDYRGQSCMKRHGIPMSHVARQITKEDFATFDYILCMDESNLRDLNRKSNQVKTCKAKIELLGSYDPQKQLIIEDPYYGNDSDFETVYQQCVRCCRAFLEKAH
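Test system: LMPTP-A, protein tyrosine phosphatase of low molecular weight; Input: 0.625 nM enzyme; Incubation: 50 min dark incubation at room temperature; Signal: endpoint fluorescence intensity from OMFP dephosphorylation; Read-out basis: % inhibition versus control wells.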
Scp1 inh: inhibitors of human Scp-1 phosphatase | 340,000 compounds, 0.88% hits | inhibition, % at 20 µM | Q9GZU7 | Recombinant Scp1, phosphopeptide, malachite green phosphate absorbance;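 active = inhibition above about 50% at 20 µM, limit read from the data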;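 also: plate controls were DMSO wells with enzyme for no effect and wells lacking enzyme for full effect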
Target sequence (Q9GZU7 76-261 limits assumed): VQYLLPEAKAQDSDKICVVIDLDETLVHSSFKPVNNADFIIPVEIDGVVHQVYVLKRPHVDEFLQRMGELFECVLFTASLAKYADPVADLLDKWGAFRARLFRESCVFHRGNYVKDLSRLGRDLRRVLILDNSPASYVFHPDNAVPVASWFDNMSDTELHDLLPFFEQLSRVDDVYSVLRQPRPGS
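Test system: SCP-1 phosphatase catalytic domain, residues 76-261; measured by: colorimetric phosphate reagent with accelerator and stabiliser, absorbance at 630 nm; timing: enzyme reaction 45 min at room temperature, colour 5 min, stabilisation 30 min; also added: Phosphorylated 17-residue peptide substrate; compound dosing: one concentration, 20 µM, with 1.0% DMSO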
NadD inh: blocks S. aureus nicotinate mononucleotide adenylyltransferase; purified NadD enzyme, colorimetric absorbance read-out; inhibition, % at 20 µM; 360,000 compounds, 0.78% hits; in the data active = inhibition above about 26%
DNMT1 block: blocks human DNA methyltransferase DNMT1; inhibition (reported as % activation of signal), % at 10 µM; DNMT1 molecular beacon, Hinp1I cleavage, fluorescence; AID 588458; P26358; 360,000 compounds, 0.83% hits; in the data active = inhibition above about 50%
STEP block: STEP (human) phosphatase inhibition | recombinant STEP, OMFP fluorogenic substrate, fluorescence | 360,000 compounds, 0.25% hits | AID 588621 | inhibition, % at 20 µM;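 active = inhibition at 20 µM, scaled per plate between control wells, above about 37%, limit read from the data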;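 also: 0% = DMSO with enzyme and substrate and 100% = substrate only without enzyme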
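Test system: STEP tyrosine phosphatase / Reagent: OMFP at 25 µM / Doses: 20 µM, 1% DMSO / Read-out: percent inhibition scaled to no-enzyme and uninhibited-enzyme controls, plate-pattern corrected / Detection: FITC-channel fluorescence of OMFP product / Medium: Bis-Tris buffer pH 6.0, 2.5 mM DTT, 0.005% Tween 20 / Schedule: 20 min at room temperature, dark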
SUMO1-SIM PPI: SUMO1-SIM interaction modulation | P63165 | SUMO1 binding to a labelled peptide, TR-FRET, 1 h | inhibition, % at 20 µM | 360,000 compounds, 0.33% hits; in the data active = inhibition above about 37%
Target sequence (P63165 whole entry, looked up): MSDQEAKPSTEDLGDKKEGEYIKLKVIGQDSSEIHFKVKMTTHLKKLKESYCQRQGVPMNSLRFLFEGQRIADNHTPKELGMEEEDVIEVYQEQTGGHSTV
Scp1 confirm: Scp-1 (human) inhibition, single-dose confirmed. shares compounds with Scp1 inh. AID 540281. 2,500 compounds, 61% hits. inhibition, % at 20 µM. recombinant SCP-1 catalytic domain, phosphate release, malachite green absorbance;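 also: plate controls were DMSO with enzyme for no effect and buffer wells lacking enzyme for full effect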
Scp-1 MG ctr: counter-screen for Scp-1 inhibitors: colorimetric interference; shares compounds with Scp1 inh; Colorimetric interference counterscreen, malachite green absorbance 630 nm; apparent inhibition (interference), % at 20 µM; 2,500 tested, under 10 active; AID 540313;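 also: compounds added after enzyme reaction finished so only phosphate colour detection is probed; plate controls were DMSO wells with completed Scp-1 reaction for no effect and substrate wells lacking enzyme for full effect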
Scp1 DSF: validation of human Scp-1 inhibitors by thermal shift binding | Recombinant SCP1, Sypro Orange thermal shift Tm | 1,500 compounds, 25% hits | AID 540329 | shares compounds with Scp1 inh | thermal shift relative to vanadate control, % at 40 µM;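 active = substances whose mean melting-temperature shift, as a percentage of the reference inhibitor's shift, reaches about 5.3%, limit read from the data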;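 also: 0% = Tm of DMSO wells and 100% = Tm with sodium orthovanadate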
DNMT1 interf DR: shows spectral interference in the DNMT1 beacon assay; IC50, µM; AID 602382; molecular beacon fluorescence, spectral interference counter-screen; shares compounds with DNMT1 block; 200 tested, under 10 active; call rule not given here
DNMT1 inh conf: DNMT1 inhibition confirmation, single concentration. DNMT1 molecular beacon HinP1I cleavage, fluorescence. AID 602385. shares compounds with DNMT1 block. 2,300 compounds, 8% hits. inhibition, % at 10 µM;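 active = average inhibition of at least 30% in the single-concentration confirmation test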
Beacon interf: counter-screen for DNMT1 inhibitors: spectral interference. shares compounds with DNMT1 block. DNMT1 molecular beacon spectral interference counterscreen, fluorescence 485/520. activation (fluorescence interference), % at 10 µM. 2,300 compounds, 1% hits. AID 602387;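 active = activation of at least 30% at 10 µM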;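 also: DNMT1 catalytic domain with a HinP1I cleavage step and a FAM/dabcyl DNA beacon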
* = called active by the depositor; · = not tested or not shown.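 The calls were made as follows, unless noted: active = inhibition of at least 30% at 20 µM; inactive = the rest.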

SMILES	LMPTP inh	Scp1 inh	NadD inh	DNMT1 block	STEP block	SUMO1-SIM PPI	Scp1 confirm	Scp-1 MG ctr	Scp1 DSF	others
CC(C)(C)N1C(=O)NC(=O)/C(=C\c2ccc3c(c2)CCN3CCCCl)C1=O	1.2	5.3	10.4	-9.1	1.7	-12.6	·	·	·
C[C@]12CCC3C(CC[C@H]4C[C@@H](O)CC[C@]34C)[C@H]1C=CC2=O (some centres not stated)	0.9	55.9*	1.4	0.7	-2.1	1.4	-18.1	-17.8	·
O=C(NCC1=C(c2cccc3ccccc23)C[C@@H]2CC[C@H]1N2Cc1ccco1)c1ccc([N+](=O)[O-])cc1	-1.7	·	11.0	-7.9	2.0	-27.3	·	·	·
Cc1c(P(=S)(c2ccccc2)c2ccccc2)[n+]2ccccc2n1C	6.7	67.8*	19.1	-139.8	-1.5	-58.6	-11.2	-15.0	·
O=c1[nH]c2ccccc2n1C1CCN(C(c2nnnn2Cc2ccccc2)C2CC2)CC1 (configuration not stated)	1.6	·	-4.1	-11.8	0.8	13.0	·	·	·
CCc1sc(C(=O)N2CCC3(CC2)OCCO3)cc1Br	-1.3	54.3*	2.7	1.3	-0.4	-1.6	-6.8	-5.4	·
COc1ccc(C(=O)Nc2cccc(S(=O)(=O)NCc3ccco3)c2)cc1	-1.4	-2.7	-1.2	-6.7	-2.9	7.2	·	·	·
CC/C(CC(c1ccccc1)c1c(O)c2ccccc2oc1=O)=N\NC(N)=S (configuration not stated)	-0.1	56.0*	-4.2	8.6	3.1	-0.7	45.6*	0.6	2.1
CN=C1CN(O)C(c2ccccc2)c2cc(Cl)ccc2N1 (configuration not stated)	0.3	-6.7	0.3	-0.7	-1.0	1.3	·	·	·
Cc1cc(/C=C2\C(=O)NC(=O)N(c3cccc(F)c3)C2=O)c(C)n1-c1ccc(C(=O)O)c(Cl)c1	1.0	50.9*	-2.8	59.9*	19.3	1.2	57.7*	3.1	0.3
O=C(c1ccccc1)C(CN1CCCC1)c1ccccc1 (configuration not stated)	-6.5	-1.8	-0.8	10.2	1.9	-0.6	·	·	·
CCn1ccnc1CN1CCCC(C(=O)c2cc(F)ccc2OC)C1 (configuration not stated)	-1.6	-0.7	-1.8	0.3	1.4	-1.7	·	·	·
CN1C(=O)C(=Cc2cn(CC#N)c3ccccc23)C(=O)N(C)C1=O	2.0	-4.5	2.6	-0.2	0.4	4.0	·	·	·
Cc1cc(/C=C2\C(=O)NC(=O)N(Cc3ccccc3)C2=O)c(C)n1-c1ccc(Cl)c(C(=O)O)c1	16.4	72.2*	7.4	103.2*	83.7*	32.3	60.4*	-19.4	8.7*	DNMT1 interf DR=>99;DNMT1 inh conf=72.5*;Beacon interf=-1.3
CC(C)(C)N1Cc2ccccc2C1=N	-0.7	-4.3	0.5	-2.8	-3.8	1.4	·	·	·
O=c1[nH]c(=O)n(Cc2ccc(F)cc2)c(O)c1C=NCC1CCCO1 (configuration not stated)	-1.0	32.0	4.9	7.5	-4.6	-0.6	·	·	·
C=CC[N+]1(C)CC[C@]23c4c5ccc(O)c4O[C@H]2C(=O)CC[C@@]3(O)[C@H]1C5 (some centres not stated)	-1.0	97.5*	3.7	3.7	-3.7	0.8	92.9*	-7.9	-23.9
COC(=O)C1=C(c2ccc(OCc3ccccc3)cc2)C[C@@H]2CC[C@H]1N2C(=O)NCc1ccc([N+](=O)[O-])cc1	9.3	68.4*	-4.6	-15.0	5.6	4.8	-32.2	-28.0	·
NC(=O)OCCCc1ccccc1	-0.4	-6.2	1.8	1.2	-0.2	4.0	·	·	·
C[C@]12CCC3[C@@H](CC[C@@H]4C[C@H](O)CC[C@]34C)[C@@H]1CCC2=O (some centres not stated)	-1.2	-3.5	-3.0	4.3	3.0	3.3	·	·	·
Cc1ccc(S(=O)(=O)Cc2ccc(C(=O)N3CCC4(CC3)OCCO4)o2)cc1	-0.8	57.5*	-0.3	58.4*	4.2	-0.5	51.9*	-7.9	1.4	DNMT1 inh conf=1.4;Beacon interf=2.8
Cc1ccc(N2C(=O)NC(=O)/C(=C/c3ccc(-c4ccc(C(=O)O)c(Cl)c4)o3)C2=O)cc1	0.4	58.4*	41.7*	40.7	4.3	14.3	54.7*	-18.0	-7.5
Cn1cccc1/C=C1\C(=O)NC(=O)N(Cc2ccco2)C1=O	41.4	79.8*	4.7	104.0*	56.2*	15.1	45.0*	-23.2	8.1*	DNMT1 inh conf=19.5;Beacon interf=1.7
CN1C(=O)C(Cc2ccsc2)C(=O)N(C)C1=O	1.7	-1.6	-3.3	-4.2	3.8	-2.2	·	·	·
COc1ccc(-c2cc(-c3ccccc3)[n+](C)c(-c3ccccc3)c2)cc1	-0.6	8.4	13.8	0.9	3.3	-19.4	·	·	·
NC(=O)c1ccc(N=Cc2c(O)n(Cc3ccco3)c(=O)[nH]c2=O)cc1	34.1	87.1*	19.7	61.5*	31.8	98.9*	67.0*	-11.4	-10.1
C[N+]1(C)C2CCC1CC(OC(=O)c1c[nH]c3ccccc13)C2 (configuration not stated)	0.6	54.4*	6.1	2.1	2.7	2.3	-6.2	-16.1	·
CCOc1ccc(N=C2SCCCN2C)cc1	-1.0	103.4*	6.7	-0.3	1.1	-0.6	86.2*	-12.6	-13.9
Cc1cc(/C=C2\C(=O)NC(=O)N(Cc3ccccc3Cl)C2=O)c(C)n1-c1ccc(C(=O)O)cc1	7.0	66.2*	10.8	70.9*	2.5	20.5	66.6*	-10.4	-0.9
Cc1ccc2c(c1)C1CN(C)CCC1N2C(=O)c1cccnc1Cl (configuration not stated)	-1.5	-9.0	-2.8	-2.4	0.0	-3.0	·	·	·
